Measured values: ChEMBL document CHEMBL1145777 (J Med Chem, 2003)

What was measured:
[1] = molecular target: Kappa-type opioid receptor (Cavia porcellus) (UniProt P41144); assay: Ratio of binding affinity of Opioid receptor kappa 1 to Opioid receptor mu 1 to Opioid receptor delta 1; kappa:mu:delta = 13:10:1
[2] = Binding affinity towards Opioid receptor delta 1 from guinea pig brain using [3H]naltrindole as radioligand
[3] = molecular target: Mu-type opioid receptor (Cavia porcellus, UniProt P97266); assay: Binding affinity towards Opioid receptor mu 1 from guinea pig brain using [3H]DAMGO as radioligand
Chain of Mu-type opioid receptor (P97266 whole entry): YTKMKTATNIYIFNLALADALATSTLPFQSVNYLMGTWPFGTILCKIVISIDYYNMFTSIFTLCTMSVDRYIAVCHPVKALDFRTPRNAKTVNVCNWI

[4] = molecular target: Kappa-type opioid receptor (Cavia porcellus) (UniProt P41144); assay: Ratio of binding affinity of Opioid receptor kappa 1 to Opioid receptor mu 1 to Opioid receptor delta 1; kappa:mu:delta = 45:12:1
[5] = molecular target: Kappa-type opioid receptor (Cavia porcellus, UniProt P41144); assay: Binding affinity towards Opioid receptor kappa 1 from guinea pig brain using [3H]U-69593 as radioligand
Chain of Kappa-type opioid receptor (P41144 whole entry): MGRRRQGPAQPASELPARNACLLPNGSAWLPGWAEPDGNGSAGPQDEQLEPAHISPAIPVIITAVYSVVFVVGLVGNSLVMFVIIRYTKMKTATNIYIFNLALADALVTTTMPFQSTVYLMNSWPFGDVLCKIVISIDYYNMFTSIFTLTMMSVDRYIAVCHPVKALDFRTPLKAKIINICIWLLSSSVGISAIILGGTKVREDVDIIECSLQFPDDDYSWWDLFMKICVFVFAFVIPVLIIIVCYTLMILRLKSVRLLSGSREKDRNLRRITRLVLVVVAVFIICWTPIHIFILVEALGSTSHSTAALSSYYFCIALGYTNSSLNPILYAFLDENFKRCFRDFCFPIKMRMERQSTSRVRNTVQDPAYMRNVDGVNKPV
Summary of the method: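 Uses 1 nM [3H]U69,593 with guinea pig brain membrane protein (500 µg), 12 concentrations, 50 mM Tris-HCl pH 7.5, 60 min at 25 °C. Nonspecific binding with 10 µM naloxone. Filters pre-soaked in 0.1% polyethylenimine; bound label counted.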

[6] = molecular target: Kappa-type opioid receptor (Cavia porcellus) (UniProt P41144); assay: Ratio of binding affinity of Opioid receptor kappa 1 to Opioid receptor mu 1 to Opioid receptor delta 1; kappa:mu:delta = 36:14:1
[7] = molecular target: Kappa-type opioid receptor (Cavia porcellus) (UniProt P41144); assay: Ratio of binding affinity of Opioid receptor kappa 1 to Opioid receptor mu 1 to Opioid receptor delta 1; kappa:mu:delta = 5:3:1
[8] = molecular target: Kappa-type opioid receptor (Cavia porcellus) (UniProt P41144); assay: Ratio of binding affinity of Opioid receptor kappa 1 to Opioid receptor mu 1 to Opioid receptor delta 1; kappa:mu:delta = 4:3:1

Chain of Kappa-type opioid receptor (Cavia porcellus) (P41144 whole entry): as above

Structure (SMILES) | Ratio [1] | Ki [2] [nM] | Ki [3] [nM] | Ratio [4] | Ki [5] [nM] | Ratio [6] | Ratio [7] | Ratio [8]
C[C@H]1C2Cc3ccc(N(C)Cc4ccccc4)cc3[C@@]1(C)CCN2CC1CC1 | 13 | 570 |  |  |  |  |  | 
COc1ccccc1Nc1ccc2c(c1)[C@@]1(C)CCN(CC3CC3)C(C2)[C@@H]1C |  |  | 8.5 | 45 | 2.2 |  |  | 
C[C@H]1C2Cc3cc4cc[nH]c4cc3[C@@]1(C)CCN2CC1CC1 |  |  | 18 |  | 7 | 36 |  | 
C[C@H]1C2Cc3ccc(Nc4ccc(Cl)c(Cl)c4)cc3[C@@]1(C)CCN2CC1CC1 |  |  | 8.4 |  | 5.7 |  | 5 | 
C[C@H]1C2Cc3ccc(Nc4ccc(C(C)(C)C)cc4)cc3[C@@]1(C)CCN2CC1CC1 |  |  | 18 |  | 14 |  |  | 4
